Results gathered from unrelated publications.
Compare with care: the assays were run in different laboratories.
Effect on: cell growth or viability

Cc1ccc2nc(-c3cccc(O)c3)[nH]c2c1
IC50 (MDA-MB-231; MTT; 48 h): > 100 µM

COC(=O)CN=c1scc(-c2ccccc2)n1-c1ccc(Cl)cc1
IC50 (Panc 04.03; MTT; 72 h): 52.1 µM

CCOc1cc(-c2nc3ccc(C)cc3[nH]2)ccc1O
IC50 (MDA-MB-231; MTT; 48 h): > 100 µM

COc1cc(C)c(-c2c(C)cc(OC)c3c(=O)cc(-c4ccccc4)oc23)c2oc(-c3ccccc3)cc(=O)c12
IC50 (HS27; MTT; 24 h): > 200 µM

Oc1ccc(Nc2nc(-c3ccc(Cl)cc3)cs2)cc1
IC50 (FF2441; MTS; 48 h): > 100 µM

CC(=O)c1cccc(N=Nc2c(C(=O)O)cc(O)c(O)c2O)c1
IC50 (A-375; MTT): 11.9 µM

CC(=O)O[C@H]1C(=O)[C@@]2(C)[C@H]([C@H](OC(=O)c3ccccc3)[C@]3(O)C[C@H](OC(=O)[C@H](O)[C@@H](NC(=O)c4ccccc4)c4ccccc4)C(C)=C1C3(C)C)[C@]1(OC(C)=O)CO[C@@H]1C[C@@H]2O
IC50 (MDA-MB-231; MTT): 1.38 µM

COc1ccc(C[C@H]2CO[C@H](c3ccc(OC)c(OC)c3)[C@H]2COC(=O)CC(C)C)cc1OC
IC50 (rat VSMC; resazurin; 48 h): 31 µM

Cc1ccc2nc(-c3ccc4c(c3)OCO4)[nH]c2c1
IC50 (MDA-MB-231; MTT; 48 h): > 100 µM

COc1cc(-c2ncn(/C=C\C(=O)OC(C)C)n2)cc(C(F)(F)F)c1
IC50 (Mono-Mac-1; 72 h): 0.474 µM

Oc1c(I)cc(I)c2cccnc12
IC50 (BEL-7404; MTT; 48 h): > 100 µM

COc1cc(C)cc2oc(-c3cccc(Br)c3)cc(=O)c12
IC50 (HS27; MTT; 24 h): 104 µM

C/C=C(/C)C(=O)OC[C@H]1[C@@H](Cc2ccc(F)cc2)CO[C@@H]1c1ccc(F)cc1
IC50 (rat VSMC; resazurin; 48 h): 4.7 µM

Oc1c(Br)cc(Br)c2cccnc12
IC50 (BEL-7404; MTT; 48 h): 68.1 µM

Clc1ccc(-c2nc3ccccc3n2Cc2ccccc2)cc1
IC50 (MDA-MB-231; MTT): 35 µM

Cc1ccc2c(Cl)cc(Cl)c(O)c2n1
IC50 (BEL-7404; MTT; 48 h): > 100 µM

COC(=O)CN=c1scc(-c2ccccc2)n1-c1ccccc1C
IC50 (Panc 04.03; MTT; 72 h): > 100 µM

C/C=C(/C)C(=O)OC[C@H]1[C@@H](Cc2ccc(C(F)(F)F)cc2)CO[C@@H]1c1ccccc1
IC50 (rat VSMC; resazurin; 48 h): 4.2 µM

COC(=O)CN=c1scc(-c2ccccc2)n1-c1ccccc1OC
IC50 (Panc 04.03; MTT; 72 h): 52.2 µM

C=CCn1c(-c2ccc([N+](=O)[O-])cc2)nc2ccc(C)cc21
IC50 (MDA-MB-231; MTT): > 100 µM

COc1cc(OC)c2c(=O)cc(-c3cccc(Br)c3)oc2c1
IC50 (HS27; MTT; 24 h): 128 µM

CCCCC[C@H](O)CC(=O)CCc1ccc(O)c(OC)c1
IC50 (MRC5; SRB): 303 µM

O=C(O)/C=C/c1ccc(O)cc1
IC50 (A-375; MTT): > 50 µM

COc1cc(C)cc2oc(-c3ccc(C(F)(F)F)cc3)cc(=O)c12
IC50 (HS27; MTT; 24 h): > 200 µM

Cc1ccc2nc(-c3cccc([N+](=O)[O-])c3)[nH]c2c1
IC50 (MDA-MB-231; MTT; 48 h): > 100 µM

COC(=O)CN=c1scc(-c2ccccc2)n1-c1ccccc1[N+](=O)[O-]
IC50 (Panc 04.03; MTT; 72 h): 22.1 µM

COc1cccc2c1C(=O)c1c(O)c3c(c(O)c1C2=O)C[C@@](O)(C(=O)CO)C[C@@H]3O[C@H]1C[C@H](N)[C@H](O)[C@H](C)O1
IC50 (LLC-PK11; neutral red; 48 h): < 0.55 µg/mL

Nc1nc(Nc2ccc3c(c2)CC[C@@H](N2CCCC2)CC3)nn1-c1cc2c(nn1)-c1ccccc1CCC2
IC50 (CMK; trypan blue; 72 h): 2.24 µM

Cl.Oc1cccc2c1[nH]c1c(C3=CC4(O)CC/C=C\CCCCN5CCC3C3(CC6/C=C\CCCCN6C43)C5)nccc12 (single isomer, unassigned; (+))
IC50 (LLC-PK11; neutral red; 48 h): 1.85 µg/mL

COc1ccc(C(=O)O[C@@H]2CN3Cc4c(cc5c(c4OC)OCO5)[C@@]24C=C[C@H](OC)C[C@@H]34)cc1OC
IC50 (MRC5; WST-1): 6.1 µM

COc1cc(C)cc2oc(-c3ccccc3)cc(=O)c12
IC50 (HS27; MTT; 24 h): > 200 µM

CCOc1cc(-c2nc3ccccc3[nH]2)ccc1O
IC50 (MDA-MB-231; MTT; 48 h): 48.3 µM

COc1ccc(-c2cc(=O)c3c(OC)cc(C)cc3o2)cc1
IC50 (HS27; MTT; 24 h): > 200 µM

c1ccc(-c2ccccn2)nc1
IC50 (BEL-7404; MTT; 48 h): > 50 µM

COc1ccc(-c2cc(=O)c3c(OC)cc(C)c(-c4c(C)cc(OC)c5c(=O)cc(-c6ccc(OC)cc6)oc45)c3o2)cc1
IC50 (HS27; MTT; 24 h): > 200 µM

COC(=O)CN=c1scc(-c2ccccc2)n1-c1ccc(C)cc1
IC50 (SiHa; MTT; 72 h): 6.17 µM

COc1cc(C)c(-c2c(C)cc(OC)c3c(=O)cc(-c4ccc(N(C)C)cc4)oc23)c2oc(-c3ccc(N(C)C)cc3)cc(=O)c12
IC50 (HS27; MTT): 180 µM

COC(=O)CN=c1scc(-c2ccccc2)n1-c1ccc(OC)cc1
IC50 (SiHa; MTT; 72 h): 2.32 µM
